# Compounds with a hit are over-represented: about 1.7% of the library has one in this group of screens.
# ZTA DNA inh – counter-screen for EBNA-1 inhibitors: inhibitors of Epstein-Barr virus ZTA | P03206 | ZTA-DNA binding, fluorescence polarization | inhibition, % at 11 µM | 320,000 tested, 0.15% active | AID 2234; in the data active = inhibition above about 33%
# Target sequence (P03206 whole entry, looked up): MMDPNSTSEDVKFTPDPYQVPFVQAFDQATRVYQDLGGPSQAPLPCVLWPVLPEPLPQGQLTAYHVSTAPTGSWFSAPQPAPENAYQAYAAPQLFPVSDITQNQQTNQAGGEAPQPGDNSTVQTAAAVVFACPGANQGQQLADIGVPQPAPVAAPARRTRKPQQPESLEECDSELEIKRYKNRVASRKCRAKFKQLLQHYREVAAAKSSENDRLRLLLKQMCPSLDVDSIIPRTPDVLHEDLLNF
# PP5 inh – PP5 (human) phosphatase inhibition; P53041; purified PP5c, OMFP substrate fluorescence; inhibition, % at 6.7 µM; 320,000 tested, 0.18% active; AID 1987;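 active = inhibition above the campaign's mean inhibition across all tested compounds plus 3 SD, cut at about 9.5% in these data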;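 also: 0% = DMSO only and 100% = 100 µM cantharidin control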
# HCV core dimer – blocks dimerization of HCV core protein. TR-FRET GST/Flag-core106 dimerization, 1536-well. inhibition, % at 5 µM. 300,000 tested, 0.33% active. AID 1899;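 active = inhibition above the mean of all tested compounds plus 3 SD, set per screening campaign, cut at about 45% in these data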
#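 System – GST-tagged and Flag-tagged HCV core protein residues 1-106 · Repeats – one well for each compound · Technique – TR-FRET 671 and 617 nm emission · Doses – one concentration, 5 µM, in 0.5% DMSO · Times – 4 h, 22.5 °C incubation · Also added – Eu donor and XL665 acceptor anti-tag antibodies · Measure – percent inhibition of core106 dimerization signal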
# EBNA-1 inhibitor – blocks EBNA-1 binding to DNA; EBNA-1 DNA binding, fluorescence polarization; 300,000 tested, 0.34% active; inhibition, % at 14.8 µM; in the data active = inhibition above about 28%
# PP1 inh – counter-screen for PP5 inhibitors: inhibitors of human PP1-alpha. purified PP1alpha, OMFP fluorescence. inhibition, % at 6.7 µM. 320,000 tested, 0.9% active. AID 2235;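 active = inhibition above the mean inhibition of all tested compounds plus 3 SD, computed separately for each screening campaign, cut at about 15% in these data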
# Target sequence (P62136 whole entry, looked up): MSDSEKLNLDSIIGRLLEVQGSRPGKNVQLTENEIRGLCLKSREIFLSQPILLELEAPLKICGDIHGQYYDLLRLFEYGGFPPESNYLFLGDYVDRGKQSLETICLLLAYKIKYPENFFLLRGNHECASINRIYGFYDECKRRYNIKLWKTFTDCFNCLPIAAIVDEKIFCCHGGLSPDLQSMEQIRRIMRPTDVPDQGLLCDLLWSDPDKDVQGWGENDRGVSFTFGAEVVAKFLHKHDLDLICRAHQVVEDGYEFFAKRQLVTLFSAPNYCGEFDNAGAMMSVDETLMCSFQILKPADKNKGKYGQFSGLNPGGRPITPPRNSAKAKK
# PP5 conf – PP5 (human) inhibition, confirmation; shares compounds with PP5 inh; Purified PP5, fluorogenic phosphatase substrate, fluorescence; inhibition, % at 6.7 µM; 460 tested, 22% active; in the data active = inhibition above about 9.5%
# PP1 counter 3x – inhibits human PP1 phosphatase in PP5 counter-screen | PP1 enzyme, fluorescent phosphatase substrate | inhibition, % at 6.7 µM | 460 tested, 4% active | AID 2355 | shares compounds with PP5 inh; in the data active = inhibition above about 16%
# * marks the source's active call; other numbers are inactive results; . = no result shown.
SMILES,ZTA DNA inh,PP5 inh,HCV core dimer,EBNA-1 inhibitor,PP1 inh,PP5 conf,PP1 counter 3x
COc1ccc(OCCn2cc(/C=C(\C#N)C(=O)NCc3ccco3)c3ccccc32)cc1,17,2,6,25,1,.,.
CC(=O)c1ccc(NC(=O)C2C3C=CC(O3)C2C(=O)O)cc1 (stereo not given),-3,24*,0,-13,4,3,8
Nc1c(C(=O)Nc2ccc3c(c2)OCCO3)nnn1Cc1ccc(F)cc1,19,1,0,13,0,.,.
O=C(NC1(O)C(=O)c2ccccc2C1=O)c1ccc(C(F)(F)F)cc1,6,18*,-22,8,6,38*,13
O=C(O)C1C2C=CC(O2)C1C(=O)Nc1ccc(S(=O)(=O)N2CCc3ccccc32)cc1 (stereo not given),-2,17*,2,1,3,3,3
NC(=O)c1ccc(C(F)(F)F)n(Cc2ccc(Cl)cc2)c1=O,-19,9.9*,-1,13,6,1,2
O=c1c2ccccc2[nH]c(=S)n1Cc1ccc2c(c1)OCO2,16,-1,-1,12,-3,.,.
Cc1ccc(-c2ccc(/C=N\n3cnnc3)o2)c(Br)c1,0,11*,-2,1,5,-3,-2
C#CCOCCOCCOCCNc1nc(N2CCN(C(=O)CCCCCCCCCCNC(=O)[C@@H](CCC(=O)O)n3cc(CCCCCN)nn3)CC2)nc(N2CCN(C(=O)CCCCCCCCCCNC(=O)[C@@H](CCC(=O)O)n3cc(CCCCCN)nn3)CC2)n1,20,1,-1,6,5,.,.
O=C(CCC(=O)N1CCCCC1)Nc1nnc(C2CCCCC2)s1,-8,-2,2,-1,-4,.,.
CCNCc1cc(Br)c(OCC(=O)Nc2ccccc2)c(OC)c1,-9,9.9*,-2,3,0,0,-3
O=C(Nc1ccon1)c1ccc(N2CCCCC2)c([N+](=O)[O-])c1,13,2,-1,-4,-1,.,.
CCCSc1nsc(NC(=O)Nc2ccc(F)cc2F)n1,-5,10*,-5,-2,7,-2,1
CC1=NN(c2ccccc2)C(=O)/C1=C/C=C/C=C/N(C)C,-10,10*,-31,-17,3,14*,12
COc1ccc2noc3c2c1C(=O)c1ccccc1-3,14,-65,-3,1,-69,.,.
NNC(=O)CCc1ccc(S(=O)(=O)N2CCOCC2)cc1,0,11*,0,-5,-3,-1,-1
CC(C)C[C@H](NC(=O)c1[nH]cnc1C(=O)N[C@H](C)c1ccccc1)C(=O)OC(C)(C)C,-4,10*,5,5,11,8,9
CC(C)OC(=O)c1cc(NC(=O)C2C3C=CC(O3)C2C(=O)O)cc(C(=O)OC(C)C)c1 (stereo not given),-1,31*,-11,5,8,-4,3
C#CCOCCOCCOCCNc1nc(N2CCOCC2)nc(N2CCN(C(=O)CCCCCCCCCCNC(=O)[C@@H](CCSC)n3cc(CCO)nn3)CC2)n1,-20,2,1,-2,-1,.,.
COc1ccccc1NC(=S)NC1CCCC1,7,-1,0,-5,-5,.,.
CCCOC(=O)c1ccc(NC(=O)C2C3C=CC(O3)C2C(=O)O)cc1 (stereo not given),-6,21*,3,6,1,0,0
O=[N+]([O-])c1cccc(S(=O)(=O)[N-]c2nc3ccccc3nc2-n2cc[n+](Cc3ccccc3)c2)c1,7,13*,4,0,5,-2,2
CC(C)C[C@H](NC(=O)c1nc[nH]c1C(=O)N[C@@H](CC(C)C)C(=O)OC(C)(C)C)C(=O)OC(C)(C)C,7,10*,2,-2,4,6,7
COc1ccc(SC[C@H](Cc2ccccc2)N2CC[C@@H](C)CCC2=O)cc1,3,4,.,.,1,.,.
CCCCc1cc(=O)oc2cc(C)cc(OC(C)C(=O)NCc3cccnc3)c12 (stereo not given),-1,2,-15,-4,-2,.,.
SMILES,ZTA DNA inh,PP5 inh,HCV core dimer,EBNA-1 inhibitor,PP1 inh,PP5 conf,PP1 counter 3x
CCn1c(NC(=O)c2ccco2)c(-c2ccccc2Cl)c(=O)c2ccccc21,-6,12*,-3,-3,-1,-8,-5
COC(=O)CCC(=O)OC1(C)C(=O)C=C2C=C(C3CC3)N(C3CC3)C=C2C1=O (stereo not given),-2,15*,-1,6,-1,43*,18*
O=C1C(Cl)=C(N2CCN(c3ccccc3[N+](=O)[O-])CC2)C(=O)c2ccccc21,4,14*,-1,-1,9,24*,5
CCOC(=O)NN1C(=O)c2ccccc2NC1c1ccccc1 (stereo not given),10,-1,6,4,-6,.,.
CCN(CC)c1ccc(C(=O)NC(=S)Nc2cc(S(=O)(=O)N3CCOCC3)ccc2-n2cncn2)cc1,3,18*,12,9,-4,-4,3
O=C(N1CCOCC1)N1CCN(C(c2ccccc2)c2ccccc2)CC1,15,10*,0,9,-4,-2,-4
CC(C)C(C)NC(=O)CSc1nnc(-c2c[nH]c3ccccc23)o1 (stereo not given),4,0,1,0,7,.,.
COc1ccccc1OCc1nnc(SCC(=O)N2CCCC2)o1,0,-1,-6,7,1,.,.
CCn1c(SCC(=O)Nc2cccc(S(=O)(=O)N(C)c3ccccc3)c2)nnc1C1CC1,1,2,.,.,1,.,.
COC(=O)c1ccc(N)cc1O,-5,-1,-2,-9,1,.,.
Cc1ccc(C(=O)NC2(O)C(=O)c3ccccc3C2=O)cc1C,-16,15*,-23,1,2,41*,4
COc1ccc(NC(=O)CN(Cc2ccco2)Cc2ccco2)cc1S(=O)(=O)N1CCCCC1,8,2,.,.,1,.,.
CCCCN(C(=O)CSCc1c(C)noc1C)c1c(N)n(CCCC)c(=O)[nH]c1=O,5,1,-3,-9,-3,.,.
C[C@H](NC(=O)c1nc[nH]c1C(=O)N[C@@H](Cc1ccccc1)C(=O)OC(C)(C)C)C(=O)OC(C)(C)C,-8,11*,-12,2,11,7,10
COc1ccc(OC)c2sc(N(CCN(C)C)C(=O)c3cc(Cl)sc3Cl)nc12,-6,11*,0,-16,0,0,0
O=C(NNc1cc(N2CCCC2)nc(N2CCCC2)n1)c1ccc([N+](=O)[O-])cc1,-4,11*,-4,-13,4,34*,4
Cc1c(NC(=O)COC(=O)CSc2ccc([N+](=O)[O-])cc2)c(=O)n(-c2ccccc2)n1C,5,1,.,.,8,.,.
Cc1nnc(SCC(=O)Nc2c(C)n(C)n(-c3ccccc3)c2=O)n1Cc1ccccc1,-4,0,-5,1,-3,.,.

# Screens as filed in PubChem.
